Source: ChEMBL document CHEMBL1153191, “Triazole oxytocin antagonists: Identification of an aryloxyazetidine replacement for a biaryl substituent” (Bioorg Med Chem Lett, 2010)
Converted amounts (≈) assume the structure as drawn.

Key:
Vasopressin V2 receptor = Vasopressin V2 receptor (Homo sapiens, UniProt P30518); experiment: Antagonist activity at human cloned vasopressin V2 receptor by cell based beta lactamase assay; assay type: functional
Rattus norvegicus [1] = experiment: Volume of distribution in rat at 0.5 mg/kg, po; assay type: ADME, organism-based; parameters: dose 0.5 mg/kg, route oral; settings: in vivo
Oxytocin receptor = target: T1, Oxytocin receptor (Homo sapiens, UniProt P30559); experiment: Antagonist activity at human cloned oxytocin receptor by cell based beta lactamase assay; assay type: functional
T1 sequence (P30559 whole entry): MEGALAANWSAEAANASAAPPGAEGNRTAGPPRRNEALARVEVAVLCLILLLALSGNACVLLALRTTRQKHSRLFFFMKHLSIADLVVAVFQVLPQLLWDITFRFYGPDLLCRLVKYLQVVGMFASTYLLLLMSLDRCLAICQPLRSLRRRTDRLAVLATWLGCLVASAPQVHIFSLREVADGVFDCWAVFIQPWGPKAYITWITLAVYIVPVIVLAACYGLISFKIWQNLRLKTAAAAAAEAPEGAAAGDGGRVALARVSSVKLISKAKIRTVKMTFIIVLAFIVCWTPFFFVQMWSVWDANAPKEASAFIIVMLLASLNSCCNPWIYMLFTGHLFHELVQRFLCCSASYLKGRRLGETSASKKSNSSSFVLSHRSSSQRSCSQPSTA

Vasopressin V1a receptor = Vasopressin V1a receptor (Homo sapiens, UniProt P37288); experiment: Antagonist activity at human cloned vasopressin V1a receptor by cell based beta lactamase assay; assay type: functional
Liver microsomes = experiment: Intrinsic clearance in human liver microsomes; assay type: ADME, Microsome
[2] = Half life in dog at 0.2 mg/kg, po; assay type: ADME, organism-based, Canis lupus familiaris; parameters: dose 0.2 mg/kg, route oral; settings: in vivo
Summary of the method: (§1)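 Pharmacokinetic parameters from oral dosing of a suspension of fully crystalline material, at 2 mg/Kg in rat and 0.2 mg/Kg in dog.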

[3] = Oral bioavailability in dog at 0.2 mg/kg, po; assay type: ADME, organism-based, Canis lupus familiaris; settings: in vivo
Summary of the method: (§2)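 Oral bioavailability from oral dosing of a suspension of fully crystalline material, at 2 mg/Kg in rat and 0.2 mg/Kg in dog, calculated by comparison with iv pharmacokinetic data.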

[4] = target: Growth hormone secretagogue receptor type 1 (Homo sapiens, UniProt Q92847); experiment: Binding affinity to ghrelin receptor
[5] = Aqueous solubility at pH 7.5; assay type: physicochemical; settings: buffer
Summary of the method: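 Aqueous solubility was measured on fully crystalline material at pH 7.5.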

[6] = Clearance in dog at 0.2 mg/kg, po; assay type: ADME, organism-based, Canis lupus familiaris; parameters: dose 0.2 mg/kg, route oral; settings: in vivo; summary of the method: as §1
Canis familiaris = experiment: Volume of distribution in dog at 0.2 mg/kg, po; assay type: ADME, organism-based, Canis lupus familiaris; parameters: dose 0.2 mg/kg, route oral; settings: in vivo; summary of the method: as §1
[7] = Clearance in rat at 2 mg/kg, po; assay type: ADME, organism-based; parameters: dose 2 mg/kg, route oral; settings: in vivo; summary of the method: as §1
[8] = Oral bioavailability in rat at 2 mg/kg; assay type: ADME, organism-based; settings: in vivo; summary of the method: as §2
Rattus norvegicus [9] = experiment: Volume of distribution in rat at 2 mg/kg, po; assay type: ADME, organism-based; parameters: dose 2 mg/kg, route oral; settings: in vivo; summary of the method: as §1
[10] = target: Kappa-type opioid receptor (Homo sapiens, UniProt P41145); experiment: Binding affinity to kappa opioid receptor
Substance-P receptor = Substance-P receptor (Homo sapiens, UniProt P25103); experiment: Binding affinity to NK1 receptor
[11] = Half life in rat at 2 mg/kg, po; assay type: ADME, organism-based; parameters: dose 2 mg/kg, route oral; settings: in vivo; summary of the method: as §1

Vasopressin V1a receptor, sequence (P37288 whole entry): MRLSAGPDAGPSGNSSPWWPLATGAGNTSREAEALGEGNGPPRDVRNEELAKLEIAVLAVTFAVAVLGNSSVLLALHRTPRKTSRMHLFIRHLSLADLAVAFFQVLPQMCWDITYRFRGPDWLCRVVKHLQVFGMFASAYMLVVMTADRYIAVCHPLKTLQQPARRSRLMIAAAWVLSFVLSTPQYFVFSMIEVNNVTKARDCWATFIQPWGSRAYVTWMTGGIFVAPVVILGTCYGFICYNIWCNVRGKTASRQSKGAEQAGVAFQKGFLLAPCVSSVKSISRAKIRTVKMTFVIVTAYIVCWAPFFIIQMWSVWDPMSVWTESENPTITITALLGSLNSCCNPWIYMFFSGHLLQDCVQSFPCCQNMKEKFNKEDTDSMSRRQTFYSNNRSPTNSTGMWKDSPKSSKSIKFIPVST
Vasopressin V2 receptor, sequence (P30518 whole entry): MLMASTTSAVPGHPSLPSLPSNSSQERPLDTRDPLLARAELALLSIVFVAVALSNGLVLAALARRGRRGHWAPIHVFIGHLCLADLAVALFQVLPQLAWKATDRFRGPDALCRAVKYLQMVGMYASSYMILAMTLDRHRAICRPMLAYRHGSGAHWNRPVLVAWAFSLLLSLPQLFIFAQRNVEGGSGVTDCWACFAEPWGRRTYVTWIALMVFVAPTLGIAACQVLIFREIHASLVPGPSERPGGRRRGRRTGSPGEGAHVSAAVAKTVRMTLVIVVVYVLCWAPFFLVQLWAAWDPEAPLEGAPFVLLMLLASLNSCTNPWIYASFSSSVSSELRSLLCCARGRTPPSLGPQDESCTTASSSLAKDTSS
Substance-P receptor, sequence (P25103 whole entry): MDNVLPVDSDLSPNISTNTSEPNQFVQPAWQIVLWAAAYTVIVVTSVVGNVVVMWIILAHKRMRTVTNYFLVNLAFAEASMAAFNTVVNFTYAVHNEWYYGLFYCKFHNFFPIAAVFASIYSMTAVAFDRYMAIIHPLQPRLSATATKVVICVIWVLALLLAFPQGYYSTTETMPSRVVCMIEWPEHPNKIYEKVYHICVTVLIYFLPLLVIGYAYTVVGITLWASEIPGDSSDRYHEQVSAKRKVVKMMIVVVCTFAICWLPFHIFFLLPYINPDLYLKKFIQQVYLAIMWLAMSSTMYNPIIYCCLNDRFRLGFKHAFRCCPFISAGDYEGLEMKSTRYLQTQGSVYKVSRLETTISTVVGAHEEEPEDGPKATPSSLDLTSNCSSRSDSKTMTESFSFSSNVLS
Kappa-type opioid receptor, sequence (P41145 whole entry): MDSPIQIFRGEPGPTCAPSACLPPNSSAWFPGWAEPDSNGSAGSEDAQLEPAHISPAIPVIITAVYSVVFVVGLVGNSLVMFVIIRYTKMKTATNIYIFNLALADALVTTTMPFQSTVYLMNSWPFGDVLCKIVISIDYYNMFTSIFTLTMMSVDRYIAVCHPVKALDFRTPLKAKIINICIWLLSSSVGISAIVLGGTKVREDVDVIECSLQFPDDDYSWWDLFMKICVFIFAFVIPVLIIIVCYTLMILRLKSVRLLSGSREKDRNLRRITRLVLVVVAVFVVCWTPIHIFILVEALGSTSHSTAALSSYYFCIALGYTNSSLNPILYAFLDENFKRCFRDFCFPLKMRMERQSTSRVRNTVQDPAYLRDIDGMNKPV
Growth hormone secretagogue receptor type 1, sequence (Q92847 whole entry): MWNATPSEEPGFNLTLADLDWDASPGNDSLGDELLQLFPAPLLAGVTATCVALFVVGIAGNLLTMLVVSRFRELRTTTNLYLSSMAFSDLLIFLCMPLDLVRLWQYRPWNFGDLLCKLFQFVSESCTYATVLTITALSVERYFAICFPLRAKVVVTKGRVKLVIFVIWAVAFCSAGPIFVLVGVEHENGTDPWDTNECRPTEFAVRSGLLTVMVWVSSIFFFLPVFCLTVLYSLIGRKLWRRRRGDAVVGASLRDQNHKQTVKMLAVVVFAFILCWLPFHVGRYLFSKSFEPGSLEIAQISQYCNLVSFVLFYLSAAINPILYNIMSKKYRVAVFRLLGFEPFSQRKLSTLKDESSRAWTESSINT

## COc1ccc(-n2c(C)nnc2-c2cnc(-c3ccc(F)cc3C)cn2)cn1
Vasopressin V2 receptor
  Ki: > 10000 nM
Rattus norvegicus [1]
  Vd: 4.4 L/kg

## COc1ccc(-n2c(C)nnc2N2CC(Oc3ccc(F)cc3Cl)C2)cn1
Oxytocin receptor
  Ki: 28.4 nM
Vasopressin V1a receptor
  Ki: 2430 nM
Vasopressin V2 receptor
  Ki: > 10000 nM
Liver microsomes
  clearance: 22 µL/min/mg

## COCc1nnc(N2CC(Oc3ccc(F)cc3C)C2)n1-c1ccc(OC)nc1
Oxytocin receptor
  Ki: 18.4 nM
Vasopressin V1a receptor
  Ki: 719 nM
Vasopressin V2 receptor
  Ki: 1190 nM

## COCc1nnc(N2CC[C@@H](Oc3ccccc3C)C2)n1-c1ccc(OC)nc1
Oxytocin receptor
  Ki: 28.5 nM
Vasopressin V1a receptor
  Ki: 255 nM
Vasopressin V2 receptor
  Ki: > 10000 nM

## COc1ccc(-n2c(C)nnc2N2CC(Oc3ccccc3Cl)C2)cn1
Oxytocin receptor
  Ki: 55.1 nM
Vasopressin V1a receptor
  Ki: 1940 nM
Vasopressin V2 receptor
  Ki: > 10000 nM

## COCc1nnc(N2CC(Oc3ccccc3Cl)C2)n1-c1ccc(OC)nc1
Oxytocin receptor
  Ki: 32.5 nM
Vasopressin V1a receptor
  Ki: 1340 nM
Vasopressin V2 receptor
  Ki: > 10000 nM
Liver microsomes
  clearance: 21 µL/min/mg

## COc1ccc(-n2c(C)nnc2N2CC[C@@H](Oc3ccc(F)cc3C)C2)cn1
Oxytocin receptor
  Ki: 31.8 nM
Vasopressin V1a receptor
  Ki: 941 nM
Vasopressin V2 receptor
  Ki: > 10000 nM
Liver microsomes
  clearance: 95 µL/min/mg

## COc1ccc(-n2c(C)nnc2N2CCC(Oc3ccccc3)CC2)cn1
Oxytocin receptor
  Ki: 114 nM
Vasopressin V1a receptor
  Ki: 127 nM
Vasopressin V2 receptor
  Ki: > 10000 nM

## COc1ccc(-n2c(C)nnc2N2CCC(Oc3ccccc3C)CC2)cn1
Oxytocin receptor
  Ki: 5.4 nM
Vasopressin V1a receptor
  Ki: 21.6 nM
Vasopressin V2 receptor
  Ki: > 10000 nM

## COc1ccc(-n2c(C)nnc2N2CCC(Oc3ccc(F)cc3C)CC2)cn1
Vasopressin V1a receptor
  Ki: 111 nM
Vasopressin V2 receptor
  Ki: > 10000 nM
Liver microsomes
  clearance: 23 µL/min/mg

## COCc1nnc(N2CCC(Oc3ccccc3C)CC2)n1-c1ccc(OC)nc1
Oxytocin receptor
  Ki: 2.2 nM
Vasopressin V1a receptor
  Ki: 24.4 nM
Vasopressin V2 receptor
  Ki: > 10000 nM

## COc1ccc(-n2c(C)nnc2N2CC[C@@H](Oc3ccccc3C)C2)cn1
Oxytocin receptor
  Ki: 35.9 nM
Vasopressin V1a receptor
  Ki: 734 nM
Vasopressin V2 receptor
  Ki: > 10000 nM
Liver microsomes
  clearance: 32 µL/min/mg

## COCc1nnc(N2CC[C@@H](Oc3ccc(F)cc3C)C2)n1-c1ccc(OC)nc1
Oxytocin receptor
  Ki: 17.9 nM
Vasopressin V1a receptor
  Ki: 586 nM
Vasopressin V2 receptor
  Ki: > 10000 nM
Liver microsomes
  clearance: > 440 µL/min/mg

## COCc1nnc(N2CC[C@H](Oc3ccccc3C)C2)n1-c1ccc(OC)nc1
Oxytocin receptor
  Ki: 207 nM
Vasopressin V1a receptor
  Ki: 522 nM
Vasopressin V2 receptor
  Ki: > 10000 nM

## COc1ccc(-n2c(C)nnc2N2CC(Oc3ccccc3)C2)cn1
Oxytocin receptor
  Ki: 304 nM
Vasopressin V1a receptor
  Ki: > 10000 nM
Vasopressin V2 receptor
  Ki: > 10000 nM
Liver microsomes
  clearance: < 7 µL/min/mg

## COc1ccc(-n2c(C)nnc2N2CC(Oc3ccc(F)cc3C)C2)cn1
Oxytocin receptor
  Ki: 17.5 nM
Vasopressin V1a receptor
  Ki: 608 nM
Vasopressin V2 receptor
  Ki: > 10000 nM

## COCc1nnc(N2CC(Oc3ccc(F)cc3Cl)C2)n1-c1ccc(OC)nc1
Oxytocin receptor
  Ki: 9.5 nM
[2]
  half-life: 1.9 h
[3]
  bioavailability: 81%
[4]
  Ki: 4400 nM
Vasopressin V1a receptor
  Ki: 1120 nM
[5]
  solubility: 59 µg/mL (≈ 141 µM)
[6]
  CL/F: 8 mL/min/kg
Canis familiaris
  Vd: 1.3 L/kg
[7]
  CL/F: 36 mL/min/kg
[8]
  bioavailability: 62%
Rattus norvegicus [9]
  Vd: 2.5 L/kg
Vasopressin V2 receptor
  Ki: > 10000 nM
Liver microsomes
  clearance: 10 µL/min/mg
[10]
  Ki: 3000 nM
Substance-P receptor
  Ki: 6500 nM
[11]
  half-life: 0.9 h

## COc1ccc(-n2c(C)nnc2N2CCC(Oc3cccc(F)c3C)CC2)cn1
Oxytocin receptor
  Ki: 2.6 nM
Vasopressin V2 receptor
  Ki: > 10000 nM
Liver microsomes
  clearance: 24 µL/min/mg

## COc1ccc(-n2c(C)nnc2N2CC(Oc3cc(F)ccc3C)C2)cn1
Oxytocin receptor
  Ki: 40 nM
Vasopressin V1a receptor
  Ki: 1680 nM
Vasopressin V2 receptor
  Ki: 2770 nM

## COc1ccc(-n2c(C)nnc2N2CC[C@@H](Oc3ccccc3)C2)cn1
Oxytocin receptor
  Ki: 170 nM
Vasopressin V1a receptor
  Ki: 1840 nM
Vasopressin V2 receptor
  Ki: > 10000 nM

## COc1ccc(-n2c(C)nnc2N2CCC(Oc3cc(F)cc(F)c3C)CC2)cn1
Oxytocin receptor
  Ki: 0.4 nM
Vasopressin V1a receptor
  Ki: 175 nM
Vasopressin V2 receptor
  Ki: > 10000 nM

## COCc1nnc(N2CC[C@@H](Oc3cc(F)cc(F)c3C)C2)n1-c1ccc(OC)nc1
Oxytocin receptor
  Ki: 5.8 nM
Vasopressin V1a receptor
  Ki: 1000 nM
Vasopressin V2 receptor
  Ki: > 10000 nM
Liver microsomes
  clearance: 107 µL/min/mg
